Publication PMC2943235 (Circulation research, 2010)
Entries after “also recorded” stand apart in the source; their conditions may differ.

Key:
THP-1 cells [1] = assay: Cholesterol efflux from THP-1 cells, with or without LXR agonist; format: cell-based, human
THP-1 cells [2] = format: cell-based, human; conditions: (efflux from live cells minus fixed cells)/efflux from live cells x100%; 80 μg/ml; 4 h; compared with apoA-I
VCAM-1 = format: cell-based, mouse; conditions: 0.75 mg/ml; TNF-α-activated SVEC4/VCAM-1 cells
Method in brief: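 SVEC4/VCAM-1 mouse endothelial cells were washed, then given test peptide, apoA-I or HDL at 0.75 mg/ml final for 18 h. TNF-α was added in serum-free medium (10 ng/ml final) for 5 h, and luciferase activity was measured. Activity was expressed per mg cellular protein, relative to vehicle-treated cells, as means ± SEM.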

Row | Substance | Capacity to support (ABCA1-dependent) cholesterol efflux, in words (THP-1 cells [1]) | Specificity of cholesterol efflux, in words (THP-1 cells [2]) | Inhibition of VCAM-1 expression, in words (VCAM-1)
1 | EKLKAKLEELKAKLEELL- P- EKAKAALEEAKAKAEELA | very low overall capacity to support cholesterol efflux | – | –
2 | EKLKAKLEELKAKLEELL- P- EKLKAKLEELKAKLEELL [ELK-2A2K2E] | exceptional capacity to support cholesterol efflux, even exceeding that of apoA-I; also recorded: very active in ABCA1-dependent cholesterol efflux | exceptional specificity | –
3 | EKLKALLEKLLAKLKELL P- EKLKALLEKLLAKLKELL [ELK-2A] | – | – | most active peptide
4 | EWLKELLEKLLEKLKELL- P- EWLKELLEKLLEKLKELL [ELK-1W] | modest capacity for the ABC-dependent efflux | exceptional specificity | –
